This is an account of results in ChEMBL document CHEMBL1138477, “8-(4-Methoxyphenyl)pyrazolo[1,5-a]-1,3,5-triazines: selective and centrally active corticotropin-releasing factor receptor-1 (CRF1) antagonists” (J Med Chem, 2009).

Calls of active or inactive are those of the source.

A short description of data set [1]: Clearance in Beagle dog at 1 mg/kg, iv. In kind it is ADME, organism-based, Canis lupus familiaris. On the set-up: dose 1 mg/kg, route intravenous. As to conditions: in vivo. The essentials: (§1)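 Male beagle dogs (8.0-11.0 kg) dosed iv or po (5 mg/kg oral suspension in 0.5% methylcellulose with 1% Tween-80); plasma sampled 0.25-24 h; liquid-liquid extraction with hexane/ether, LC/MS/MS, quantitation limit 1 ng/mL (2.42 nM); noncompartmental parameters as free base.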

Data set [2] in a line: Tmax in Beagle dog at 20 mg/kg, po. In kind it is ADME, organism-based, Canis lupus familiaris. On the set-up: dose 20 mg/kg, route oral. As to conditions: in vivo.
A short description of data set [3]: Elimination half life in Beagle dog at 1 mg/kg, iv. In kind it is ADME, organism-based, Canis lupus familiaris. As to conditions: in vivo, read-out: beta t1/2 (converted). More on the design: dose 1 mg/kg, route intravenous. The essentials: as §1
The nature of data set [4]: Cmax in Beagle dog at 20 mg/kg, po. In kind it is ADME, organism-based, Canis lupus familiaris. On the set-up: dose 20 mg/kg, route oral. Particulars: in vivo.
A short description of data set [5]: Oral bioavailability in Beagle dog at 20 mg/kg. In kind it is ADME, organism-based, Canis lupus familiaris. Particulars: in vivo.
A short description of data set [6]: Volume of distribution at steady state in Beagle dog at 1 mg/kg, iv. In kind it is ADME, organism-based, Canis lupus familiaris. More on the design: dose 1 mg/kg, route intravenous. Particulars: in vivo, read-out: Vdss. The essentials:
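Male beagle dogs (8.0-11.0 kg) dosed intravenously. Plasma sampled at 0.25, 0.5, 1, 2, 4, 6, 8, 12 and 24 h after dosing. Liquid–liquid extraction in hexane/ether, then LC/MS/MS assay (quantitation limit 1 ng/mL). Concentrations expressed as free base. Parameters obtained by noncompartmental analysis as for rat. Mean ± SD.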

The nature of data set [7]: Volume of distribution at steady state in female Sprague-Dawley CD rat at 1 mg/kg, iv. In kind it is ADME, organism-based. On the set-up: dose 1 mg/kg, route intravenous. Particulars: in vivo, read-out: Vdss. The essentials:
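Female Sprague-Dawley CD rats (n = 3) given a single 1 mg/kg iv bolus (free base) in 20% ethanol/physiological saline (apparent pH 3.4). Jugular vein blood taken into EDTA from predose to 32 h. Plasma assayed by solid-phase extraction and LC/MS with an internal standard (range 5–5000 nM). Noncompartmental analysis; mean ± SD.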

Data set [8] concerns Rattus norvegicus. Kind of data set: Hepatic blood flow in iv dosed female Sprague-Dawley CD rat. In kind it is ADME, organism-based, Liver. Particulars: in vivo.
A short description of data set [9]: Oral bioavailability in male Sprague-Dawley CD rat at 5 mg/kg relative to 1 mg/kg, iv dose. In kind it is ADME, organism-based. Particulars: in vivo. In outline: (§2)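 Sprague-Dawley CD rats: 1 mg/kg iv bolus in 20% ethanol/saline (apparent pH 3.4) to 3 males and 3 females; 5 mg/kg po in 0.5% methylcellulose with 1% Tween-80 to 3 males. Jugular blood into EDTA, predose to 32 h. Free base quantified by LC/MS after solid-phase extraction (range 5-5000 nM); noncompartmental analysis; F relative to iv.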

Data set [10] concerns Rattus norvegicus. Kind of data set: Ex vivo receptor occupancy of CRF1 receptor in Sprague-Dawley rat brain at 30 mg/kg, po by [125I]sauvagine binding and autoradiography relative to control. In kind it is functional. The essentials:
(§3)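 Sprague-Dawley rats dosed po at 0.3, 1, 3, 10, 30 mg/kg in the defensive-withdrawal vehicle and protocol; brains removed, sectioned, frozen at -80 °C, then ex vivo binding gave occupancy relative to vehicle-treated rats; mean ± SEM.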

Data set [11] is described as follows: Clearance in female Sprague-Dawley CD rat at 1 mg/kg, iv. In kind it is ADME, organism-based. More on the design: dose 1 mg/kg, route intravenous. Particulars: in vivo. In outline:
as §2

The test system of data set [12] is Rattus norvegicus. Description: Anxiolytic-like activity in Sprague-Dawley rat assessed as increase in time spent in open arms at 30 mg/kg, po measured after 1 hr by elevated plus maze test. In kind it is functional, organism-based. On the set-up: dose 30 mg/kg. In outline: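 Group-housed male Sprague-Dawley rats (180-300 g) dosed po in 0.25% Methocel 1 h before elevated plus maze; arm entry defined as all four paws in arm; percent time in open arms scored; test doses 1.0, 3.0, 10, 30 mg/kg; positive control at 18 mg/kg; n = 13-15/dose; mean ± SEM, ANOVA then Fisher's LSD.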

The test system of data set [13] is Rattus norvegicus. Description: Ex vivo receptor occupancy of CRF1 receptor in Sprague-Dawley rat brain at 3 mg/kg, po by [125I]sauvagine binding and autoradiography relative to control. In kind it is functional. The essentials: as §3
Data set [14] in a line: Elimination half life in male Sprague-Dawley CD rat at 1 mg/kg, iv. In kind it is ADME, organism-based. On the set-up: dose 1 mg/kg, route intravenous. As to conditions: in vivo, read-out: beta t1/2 (converted). The essentials: as §2
The test system of data set [15] is Rattus norvegicus. Description: Hepatic blood flow in iv dosed male Sprague-Dawley CD rat. Particulars: in vivo. In kind it is ADME, organism-based, Liver.
Data set [16] relates to Rattus norvegicus. Kind of data set: Ex vivo receptor occupancy of CRF1 receptor in Sprague-Dawley rat brain at 0.3 mg/kg, po by [125I]sauvagine binding and autoradiography relative to control. In kind it is functional. In outline: as §3
In data set [17] the test system is Rattus norvegicus. Kind of data set: Anxiolytic-like activity in Sprague-Dawley rat assessed as decrease in latency to exit dark chamber at 30 mg/kg, po measured after 1 hr by defensive withdrawal test relative to control. On the set-up: scale not given: the % may be the effect or the level left. In kind it is functional. The essentials:
(§4)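 Male Sprague-Dawley rats (180-300 g), individually housed; open field with cylindrical dark chamber; oral dosing in 0.25% Methocel 1 h before a 15 min session scored blind via video; latency to place all four paws in open field recorded, maximum 900 s; test doses 1.0, 3.0, 10, 30 mg/kg; positive control at 10 mg/kg; n = 12/dose; Kruskal-Wallis then Mann-Whitney U.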

Data set [18] relates to Rattus norvegicus. Description: Ex vivo receptor occupancy of CRF1 receptor in Sprague-Dawley rat brain at 1 mg/kg, po by [125I]sauvagine binding and autoradiography relative to control. In kind it is functional. In outline:
as §3

The test system of data set [19] is Rattus norvegicus. Kind of data set: Ex vivo receptor occupancy of CRF1 receptor in Sprague-Dawley rat brain at 10 mg/kg, po by [125I]sauvagine binding and autoradiography relative to control. In kind it is functional. The essentials:
as §3

Data set [20] deals with Rattus norvegicus. Kind of data set: Anxiolytic-like activity in Sprague-Dawley rat assessed as decrease in latency to exit dark chamber at 10 mg/kg, po measured after 1 hr by defensive withdrawal test relative to control. In kind it is functional. More on the design: scale not given: the % may be the effect or the level left. In outline: as §4
In data set [21] the test system is Rattus norvegicus. Description: Toxicity in Sprague-Dawley rat assessed as time spent on rotarod at 30 mg/kg, po after 1 hr by rotarod test. In kind it is organism-based. More on the design: dose 30 mg/kg, route oral. Particulars: in vivo. In outline:
(§5)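 Male Sprague-Dawley rats received a single oral gavage dose of 30 mg/kg (free base weight) in 0.5% methocel–Tween-80 (99:1) or vehicle alone. Behaviour was assessed 1 h postdose, as time on the rotorod in seconds for the rotorod test and total distance travelled in cm for open-field locomotor activity. Values are mean ± SEM, n = 8 per group.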

Data set [22] in a line: Elimination half life in female Sprague-Dawley CD rat at 1 mg/kg, iv. In kind it is ADME, organism-based. On the set-up: dose 1 mg/kg, route intravenous. As to conditions: in vivo, read-out: beta t1/2 (converted). The essentials: as §2
The test system of data set [23] is Rattus norvegicus. Kind of data set: Toxicity in Sprague-Dawley rat assessed as total distance traveled at 30 mg/kg, po after 1 hr by open-field locomotor activity test. In kind it is organism-based. More on the design: dose 30 mg/kg, route oral. As to conditions: in vivo. In outline:
as §5

The subject of data set [24] is Rattus norvegicus. Description: Anxiolytic-like activity in Sprague-Dawley rat assessed as decrease in latency to exit dark chamber at 3 mg/kg, po measured after 1 hr by defensive withdrawal test relative to control. On the set-up: scale not given: the % may be the effect or the level left. In kind it is functional. In outline:
as §4

The nature of data set [25]: Clearance in male Sprague-Dawley CD rat at 1 mg/kg, iv. On the set-up: dose 1 mg/kg, route intravenous. Particulars: in vivo. In kind it is ADME, organism-based. In outline:
as §2

Data set [26] in a line: Tmax in male Sprague-Dawley CD rat at 5 mg/kg, po. In kind it is ADME, organism-based. As to conditions: in vivo. More on the design: dose 5 mg/kg, route oral. The essentials: as §2
The subject of data set [27] is Rattus norvegicus. Description: Ex vivo receptor occupancy of CRF1 receptor in po dosed Sprague-Dawley rat brain by [125I]sauvagine binding and autoradiography relative to control. In kind it is functional. As to conditions: read-out: MED. The essentials:
as §3

By clearance is commonly meant the rate of elimination divided by the concentration. As a reminder, the Tmax is the time at which the peak concentration occurs. One may read the Cmax as the highest concentration seen after dosing. What is called bioavailability is dose-corrected exposure relative to a reference, in per cent. Turning to `CC[C@@H](C)Nc1nc(C)nc2c(-c3c(C)cc(OC)cc3OC)c(C)nn12`, in data set [1], the clearance was 10 mL/min/kg. The Tmax in data set [2] is 4 h. Moreover, in [3], the half-life was 33.3 h. Moreover, in data set [4], the highest concentration (Cmax) amounted to 1940 nM. The bioavailability in data set [5] worked out at 4.7%. In addition, in data set [6], the Vd was found to be 14.8 L/kg.
For `COCCN(CCOC)c1nc(C)nc2c(-c3ccc(OC)cc3C)c(C)nn12`, the Vd in data set [7] amounted to 12.2 L/kg. Further, the QH in data set [8] and in [15] was 55 mL/min/kg throughout. This compound also yielded a bioavailability in data set [9] of 51%. Also, the Activity in data set [10] is 82%; in data set [13] it was 48%; in data set [16], 12%; in data set [17], 59%; in data set [18], 17%; in data set [19], 60%. The Activity was 73% in data set [20], 4986 cm in data set [23] and 62% in data set [24]. Also, the clearance is 14.5 mL/min/kg in data set [11] and 20 mL/min/kg in data set [25]. Also, in [12], the outcome was Active. For the same compound, the half-life in data set [14] is 9.7 h; in [22] it was 11.9 h. The Time in [21] was found to be 158 s. Further, the time to peak (Tmax) in [26] was 0.5 h. The minimal effective dose in data set [27] is 3 mg/kg.
